{"source": "ChEMBL document CHEMBL4270565", "about": "“Design, synthesis and antimicrobial evaluation of propylene-tethered ciprofloxacin-isatin hybrids” (Eur J Med Chem, 2018)", "data": [{"test_system": "Mycobacterium tuberculosis", "assay": "Antimycobacterial activity against isoniazid/rifampicin/ethambutol-resistant Mycobacterium tuberculosis after 7 days", "format": "functional", "settings": "168 h", "how_it_was_run": "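Rapid direct susceptibility test in 48-well plates. Two-fold dilutions of compound from DMSO stocks were mixed with an equal volume of bacterial suspension. Medium-only wells served as growth controls and water-only wells as no-growth controls. Plates were sealed and held at 37 C in a humid box, and controls were checked at 3 days. MIC (90% growth inhibition) was read visually by high-magnification observation of the cells and re-read at 7 days.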", "units": {"MIC90": "µg/mL"}, "values": [{"smiles": "CCO/N=C1\\C(=O)N(CCCN2CCN(c3cc4c(cc3F)c(=O)c(C(=O)OCCCN3C(=O)/C(=N/OCC)c5cc(C)ccc53)cn4C3CC3)CC2)c2ccc(C)cc21", "MIC90": 64}, {"smiles": "O=C1C(=O)N(CCCN2CCN(c3cc4c(cc3F)c(=O)c(C(=O)O)cn4C3CC3)CC2)c2ccccc21", "MIC90": 0.5}, {"smiles": "O=C(O)c1cn(C2CC2)c2cc(N3CCNCC3)c(F)cc2c1=O", "note": "[CIPROFLOXACIN]", "MIC90": 2}, {"smiles": "CCO/N=C1\\C(=O)N(CCCN2CCN(c3cc4c(cc3F)c(=O)c(C(=O)O)cn4C3CC3)CC2)c2ccc(C)cc21", "MIC90": 4}, {"smiles": "CO/N=C1\\C(=O)N(CCCN2CCN(c3cc4c(cc3F)c(=O)c(C(=O)OCCCN3C(=O)/C(=N/OC)c5ccccc53)cn4C3CC3)CC2)c2ccccc21", "MIC90": 64}, {"smiles": "CO[C@H]1/C=C/O[C@@]2(C)Oc3c(C)c(O)c4c(O)c(c(/C=N/N5CCN(C)CC5)c(O)c4c3C2=O)NC(=O)/C(C)=C\\C=C\\[C@H](C)[C@H](O)[C@@H](C)[C@@H](O)[C@@H](C)[C@H](OC(C)=O)[C@@H]1C", "note": "[RIFAMPIN]", "MIC90": 32}, {"smiles": "Cc1ccc2c(c1)C(=O)C(=O)N2CCCN1CCN(c2cc3c(cc2F)c(=O)c(C(=O)O)cn3C2CC2)CC1", "MIC90": 0.5}, {"smiles": "CO/N=C1\\C(=O)N(CCCN2CCN(c3cc4c(cc3F)c(=O)c(C(=O)O)cn4C3CC3)CC2)c2ccc(C)cc21", "MIC90": 1}, {"smiles": "CCO/N=C1\\C(=O)N(CCCN2CCN(c3cc4c(cc3F)c(=O)c(C(=O)O)cn4C3CC3)CC2)c2ccccc21", "MIC90": 1}, {"smiles": "CO/N=C1\\C(=O)N(CCCN2CCN(c3cc4c(cc3F)c(=O)c(C(=O)O)cn4C3CC3)CC2)c2ccccc21", "MIC90": 2}, {"smiles": "O=C1C(=O)N(CCCOC(=O)c2cn(C3CC3)c3cc(N4CCN(CCCN5C(=O)C(=O)c6ccccc65)CC4)c(F)cc3c2=O)c2ccccc21", "MIC90": 32}, {"smiles": "NNC(=O)c1ccncc1", "note": "[ISONIAZID]", "MIC90": "> 128"}, {"smiles": "CO/N=C1\\C(=O)N(CCCN2CCN(c3cc4c(cc3F)c(=O)c(C(=O)OCCCN3C(=O)/C(=N/OC)c5cc(C)ccc53)cn4C3CC3)CC2)c2ccc(C)cc21", "MIC90": 32}, {"smiles": "Cc1ccc2c(c1)C(=O)C(=O)N2CCCOC(=O)c1cn(C2CC2)c2cc(N3CCN(CCCN4C(=O)C(=O)c5cc(C)ccc54)CC3)c(F)cc2c1=O", "MIC90": 32}, {"smiles": "CCO/N=C1\\C(=O)N(CCCN2CCN(c3cc4c(cc3F)c(=O)c(C(=O)OCCCN3C(=O)/C(=N/OCC)c5ccccc53)cn4C3CC3)CC2)c2ccccc21", "MIC90": 64}]}, {"test_system": "Mycobacterium tuberculosis", "assay": "Potency index, ratio of ciprofloxacin MIC90 to compound MIC90 for isoniazid/rifampicin/ethambutol-resistant Mycobacterium tuberculosis after 7 days", "format": "functional", "settings": "not given", "values": [{"smiles": "Cc1ccc2c(c1)C(=O)C(=O)N2CCCN1CCN(c2cc3c(cc2F)c(=O)c(C(=O)O)cn3C2CC2)CC1", "Ratio": ">=4 - 256"}]}, {"test_system": "Mycobacterium tuberculosis", "assay": "Potency index, ratio of rifampicin MIC90 to compound MIC90 for isoniazid/rifampicin/ethambutol-resistant Mycobacterium tuberculosis after 7 days", "format": "functional", "settings": "not given", "values": [{"smiles": "Cc1ccc2c(c1)C(=O)C(=O)N2CCCN1CCN(c2cc3c(cc2F)c(=O)c(C(=O)O)cn3C2CC2)CC1", "Ratio": ">=4 - 256"}]}, {"test_system": "Mycobacterium tuberculosis", "assay": "Potency index, ratio of isoniazid MIC90 to compound MIC90 for isoniazid/rifampicin/ethambutol-resistant Mycobacterium tuberculosis after 7 days", "format": "functional", "settings": "not given", "values": [{"smiles": "Cc1ccc2c(c1)C(=O)C(=O)N2CCCN1CCN(c2cc3c(cc2F)c(=O)c(C(=O)O)cn3C2CC2)CC1", "Ratio": ">=4 - 256"}]}]}
